# Experimental data from ChEMBL document CHEMBL4477197, “Antitumor Activity of Spicatoside A by Modulation of Autophagy and Apoptosis in Human Colorectal Cancer Cells” (J Nat Prod, 2016).
# What was measured:
# A549 = test: Antiproliferative activity against human A549 cells after 24 to 72 hrs by SRB assay; type: functional, cell-based
# Outline: (§1)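 Cells from ATCC were grown at 37 °C in 5% CO2, in RPMI 1640 (A549, HCT116, SNU-638) or DMEM (MDA-MB-231, SK-HEP-1, MRC5) with 10% FBS. They were seeded at 6 × 10^3 cells/well for 24 h, then exposed for 72 h. Cells were TCA-fixed, stained with 0.4% SRB, and read at 515 nm against day-zero plates. IC50 came from nonlinear regression, as means ± SD.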
# HCT-116 = test: Antiproliferative activity against human HCT116 cells after 24 to 72 hrs by SRB assay; type: functional, cell-based; outline: as §1
# MDA-MB-231 = test: Antiproliferative activity against human MDA-MB-231 cells after 24 to 72 hrs by SRB assay; type: functional, cell-based; outline: as §1
# SNU-638 = test: Antiproliferative activity against human SNU638 cells after 24 to 72 hrs by SRB assay; type: functional, cell-based; outline: as §1
# SK-HEP1 = test: Antiproliferative activity against human SKHEP1 cells after 24 to 72 hrs by SRB assay; type: functional, cell-based; outline: as §1
# MRC5 = test: Antiproliferative activity against human MRC5 cells after 24 to 72 hrs by SRB assay; type: cell-based; outline: as §1
structure (smiles),measurement,setting,value
Cc1c2ccncc2c(C)c2c1[nH]c1ccccc12 [ELLIPTECINE],IC50,A549,400 nM
same,IC50,HCT-116,1000 nM
same,IC50,MDA-MB-231,100 nM
same,IC50,SNU-638,2700 nM
same,IC50,SK-HEP1,400 nM
same,IC50,MRC5,1300 nM
